The values below come from ChEMBL document CHEMBL1148976, “Hypoxia-inducible factor-1 activation by (-)-epicatechin gallate: potential adverse effects of cancer chemoprevention with high-dose green tea extracts” (J Nat Prod, 2004).

For series [1], the system named is T47D. Briefly: Induction of HIF1 activation in human T47D cells under normoxic condition at 100 uM in presence of 100 uM iron(2). In kind it is cell-based. The essentials: (§1)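 T47D cells transiently co-transfected by electroporation with pTK-HRE3-luc (50 μg mL−1) and pRL-TK (5 μg mL−1). Read-out is dual luciferase, with firefly normalized to Renilla. Incubation runs 16 h under normoxia. Iron salt or ascorbate is added with test compound (100 μM). Data come from one representative experiment in quadruplicate, mean ± SD, p <0.05 versus control.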

Series [2] relates to T47D. Briefly: Induction of HIF1 activation in human T47D cells under normoxic condition at 100 uM in presence of 300 uM iron(2). In kind it is cell-based. The essentials: as §1
Series [3] concerns the target Aryl hydrocarbon receptor nuclear translocator (Homo sapiens) (UniProt P27540). Briefly: Induction of HIF1beta protein in human T47D cells under normoxic condition at 100 uM after 4 hrs by Western blot analysis in presence of 300 uM iron(2). The series is classed as cell-based. The essentials:
(§2)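 T47D cells (10 million per 100 mm plate, 10% FBS DMEM/F12) are plated and left overnight. Test compound, with or without iron salt, ascorbate or Trolox, is added for 30 min at 37 °C. Cells then stand 4 h under normoxia (5% CO2:95% air) or hypoxia (5% CO2:1% O2:94% N2). Nuclear extracts are probed for HIF-1α and HIF-1β by Western blot.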
On the technique in general: A western blot detects proteins with antibodies after separation by electrophoresis.

Series [4] concerns the target Hypoxia inducible factors; HIF-1-alpha, HIF-2-alpha (Homo sapiens) (UniProt Q16665+Q99814). Kind of series: Inhibition of hypoxia-induced HIF1 activation in human T47D cells expressing pTK-HRE-luc gene at 100 uM by luciferase reporter assay. The series is classed as cell-based. In short, it runs like this:
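T47D cells co-transfected by electroporation with pTK-HRE3-luc and pRL-TK. Compound at 100 μM, then hypoxia (1% O2). Dual luciferase read-out, firefly normalized to Renilla. Value is % inhibition of hypoxic HIF-1 activation. pGL3-Control reporter cells used as specificity control.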
Background: A reporter such as luciferase makes a cellular process visible.

Series [5] has as its system T47D. Briefly: Induction of HIF1 activation in human T47D cells under normoxic condition at 100 uM in presence of 50 uM iron(3). The series is classed as cell-based. The essentials: as §1
Series [6] deals with T47D. Briefly: Induction of VEGF mRNA expression in human T47D cells under normoxic condition at 100 uM after 16 hrs by RT-PCR. The series is classed as functional, cell-based. In short, it runs like this: (§3)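 T47D cells, pretreated 30 min, then 16 h under normoxia or hypoxia (1% O2). Total RNA extracted immediately after treatment, checked by absorbance and agarose gel. Target mRNA measured by quantitative real-time RT-PCR, normalized to 18S rRNA, relative expression by ΔΔCT method. Mean ± SD from one representative experiment in triplicate.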

The test system of series [7] is T47D. Kind of series: Induction of HIF1 activation in human T47D cells under normoxic condition at 100 uM by luciferase reporter gene assay in presence of ascorbate. In kind it is cell-based. In short, it runs like this: as §1
Series [8] deals with Hypoxia-inducible factor 1-alpha (Homo sapiens) (UniProt Q16665). Briefly: Inhibition of hypoxia-induced increase in HIF1alpha protein in human T47D cells at 100 uM after 4 hrs by Western blot analysis. The series is classed as cell-based. The essentials: as §2
Hypoxia-inducible factor 1-alpha (Homo sapiens), sequence (Q16665 whole entry, looked up): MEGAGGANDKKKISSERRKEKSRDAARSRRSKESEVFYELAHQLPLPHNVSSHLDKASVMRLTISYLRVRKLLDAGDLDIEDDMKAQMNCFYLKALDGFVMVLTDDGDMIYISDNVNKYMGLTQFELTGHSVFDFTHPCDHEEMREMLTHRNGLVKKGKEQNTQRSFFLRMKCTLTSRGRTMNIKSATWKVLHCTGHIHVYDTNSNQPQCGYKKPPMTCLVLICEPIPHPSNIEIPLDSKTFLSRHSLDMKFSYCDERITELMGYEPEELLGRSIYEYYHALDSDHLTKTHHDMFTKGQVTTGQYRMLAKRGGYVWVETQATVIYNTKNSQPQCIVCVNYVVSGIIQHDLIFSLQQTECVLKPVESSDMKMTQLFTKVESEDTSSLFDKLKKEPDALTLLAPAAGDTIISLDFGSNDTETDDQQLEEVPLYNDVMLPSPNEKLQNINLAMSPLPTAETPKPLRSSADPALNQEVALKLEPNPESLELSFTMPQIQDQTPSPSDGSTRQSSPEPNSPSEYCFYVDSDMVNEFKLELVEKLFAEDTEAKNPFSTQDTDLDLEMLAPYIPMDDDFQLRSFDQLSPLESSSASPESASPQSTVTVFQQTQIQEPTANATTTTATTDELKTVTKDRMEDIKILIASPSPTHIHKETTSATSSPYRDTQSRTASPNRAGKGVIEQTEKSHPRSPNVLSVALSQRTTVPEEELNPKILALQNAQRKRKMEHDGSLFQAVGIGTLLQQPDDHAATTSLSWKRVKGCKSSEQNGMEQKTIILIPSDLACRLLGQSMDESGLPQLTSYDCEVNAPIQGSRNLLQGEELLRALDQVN
The target of series [9] is Aryl hydrocarbon receptor nuclear translocator (Homo sapiens) (UniProt P27540). Kind of series: Induction of HIF1beta protein in human T47D cells under normoxic condition at 100 uM after 4 hrs by Western blot analysis in presence of ascorbate. The series is classed as cell-based. In short, it runs like this: as §2
Aryl hydrocarbon receptor nuclear translocator (Homo sapiens), sequence (P27540 whole entry): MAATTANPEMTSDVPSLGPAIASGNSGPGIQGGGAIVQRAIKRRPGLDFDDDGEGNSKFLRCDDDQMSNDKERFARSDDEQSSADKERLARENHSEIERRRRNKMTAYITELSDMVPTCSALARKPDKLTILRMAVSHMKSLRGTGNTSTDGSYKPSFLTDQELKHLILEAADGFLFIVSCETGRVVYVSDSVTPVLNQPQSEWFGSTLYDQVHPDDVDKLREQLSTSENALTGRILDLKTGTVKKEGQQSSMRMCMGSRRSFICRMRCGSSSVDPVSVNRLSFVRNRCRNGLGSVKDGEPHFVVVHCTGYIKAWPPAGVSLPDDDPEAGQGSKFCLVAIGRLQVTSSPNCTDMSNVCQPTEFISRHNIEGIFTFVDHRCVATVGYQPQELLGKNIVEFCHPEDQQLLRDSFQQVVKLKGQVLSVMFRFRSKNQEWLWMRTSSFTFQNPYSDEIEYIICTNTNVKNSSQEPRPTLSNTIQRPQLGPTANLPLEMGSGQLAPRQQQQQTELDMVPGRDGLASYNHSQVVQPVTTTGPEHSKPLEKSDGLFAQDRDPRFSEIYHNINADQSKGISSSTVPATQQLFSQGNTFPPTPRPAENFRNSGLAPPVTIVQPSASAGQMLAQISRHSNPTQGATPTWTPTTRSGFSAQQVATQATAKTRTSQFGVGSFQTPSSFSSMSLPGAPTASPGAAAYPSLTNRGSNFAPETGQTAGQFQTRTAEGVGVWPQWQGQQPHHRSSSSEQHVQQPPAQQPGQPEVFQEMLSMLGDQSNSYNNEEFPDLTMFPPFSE
The subject of series [10] is T47D. Briefly: Decrease in hypoxia-induced HIF1alpha mRNA expression in human T47D cells at 100 uM after 16 hrs by RT-PCR. The series is classed as functional, cell-based. The essentials: as §3
For series [11], the system named is T47D. Briefly: Induction of HIF1 activation in human T47D cells under normoxic condition at 100 uM in presence of 150 uM iron(3). The series is classed as cell-based. The essentials: as §1
Series [12] has as its target Hypoxia-inducible factor 1-alpha (Homo sapiens) (UniProt Q16665). Briefly: Induction of HIF1alpha protein in human T47D cells under normoxic condition at 100 uM after 4 hrs by Western blot analysis in presence of 300 uM iron(2). The series is classed as cell-based. In short, it runs like this:
as §2

Series [13] deals with T47D. Kind of series: Inhibition of hypoxia-induced GLUT1 mRNA expression in human T47D cells at 100 uM after 16 hrs by RT-PCR. In kind it is functional, cell-based. The essentials: as §3
The subject of series [14] is T47D. Briefly: Inhibition of hypoxia-induced VEGF mRNA expression in human T47D cells at 100 uM after 16 hrs by RT-PCR. In kind it is functional, cell-based. In short, it runs like this: as §3
Series [15] relates to T47D. Briefly: Increase in HIF1alpha mRNA expression in human T47D cells under normoxic condition at 100 uM after 16 hrs by RT-PCR. The series is classed as functional, cell-based. The essentials:
as §3

Series [16] addresses Aryl hydrocarbon receptor nuclear translocator (Homo sapiens) (UniProt P27540). Kind of series: Induction of HIF1beta protein in human T47D cells under normoxic condition at 100 uM after 4 hrs by Western blot analysis. The series is classed as cell-based. The essentials: as §2
The subject of series [17] is T47D. Kind of series: Induction of GLUT1 mRNA expression in human T47D cells under normoxic condition at 100 uM after 16 hrs by RT-PCR. The series is classed as functional, cell-based. The essentials:
as §3

Series [18] concerns the target Hypoxia-inducible factor 1-alpha (Homo sapiens) (UniProt Q16665). Briefly: Induction of HIF1alpha protein in human T47D cells under normoxic condition at 100 uM after 4 hrs by Western blot analysis in presence of 150 uM iron(3). The series is classed as cell-based. In short, it runs like this: as §2
For series [19] the target is unchanged. Kind of series: Induction of HIF1alpha protein in human T47D cells under normoxic condition at 100 uM after 4 hrs by Western blot analysis in presence of trolox. The series is classed as cell-based. In short, it runs like this:
as §2

For series [20] the target is unchanged. Kind of series: Induction of HIF1alpha protein in human T47D cells under normoxic condition at 100 uM after 4 hrs by Western blot analysis in presence of 100 uM iron(2). In kind it is cell-based. The essentials:
as §2

Series [21] shares this target. Briefly: Induction of HIF1alpha protein in human T47D cells under normoxic condition at 100 uM after 4 hrs by Western blot analysis in presence of ascorbate. In kind it is cell-based. The essentials: as §2
Series [22] has the same target. Briefly: Induction of HIF1alpha protein in human T47D cells under normoxic condition at 100 uM after 4 hrs by Western blot analysis. The series is classed as cell-based. In short, it runs like this:
as §2

Series [23] has as its system T47D. Briefly: Induction of HIF1 activation in human T47D cells expressing pTK-HRE-luc gene under normoxic condition at 100 uM after 16 hrs by luciferase reporter assay relative to control. In kind it is cell-based. In short, it runs like this:
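T47D cells transiently co-transfected by electroporation with pTK-HRE3-luc (50 μg mL−1) and pRL-TK (5 μg mL−1). Compound at 100 μM under normoxia (5% CO2:95% air, 37 °C) for 16 h. Dual luciferase read-out, firefly normalized to Renilla, expressed as fold over control. pGL3-Control transfected cells run as counter-check.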

Series [24] deals with Aryl hydrocarbon receptor nuclear translocator (Homo sapiens) (UniProt P27540). Briefly: Induction of HIF1beta protein in human T47D cells under normoxic condition at 100 uM after 4 hrs by Western blot analysis in presence of 150 uM iron(3). The series is classed as cell-based. The essentials: as §2
In series [25] the test system is T47D. Briefly: Induction of CDKN1A mRNA expression in human T47D cells under normoxic condition at 100 uM after 16 hrs by RT-PCR. In kind it is functional, cell-based. In short, it runs like this: as §3
The nature of series [26]: Aqueous stability of the compound. The series is classed as physicochemical. To be noted: buffer. In short, it runs like this: (§4)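 Compound added at 100 μM final in serum-free DMEM/F12 with Pen/Strep to medium with 5% FBS, with or without T47D cells, 30 min, then hypoxia (1% O2) 16 h. Other samples: cell-free medium with or without antibiotics. Conditioned medium extracted; normal-phase TLC on silica gel G with UV254 indicator, UV254 quenching read-out. Extraction control: compound mixed with medium immediately before extraction.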

Series [27] can be described thus: Chemical stability in DMEM/F12 medium in presence of fetal calf serum. In kind it is physicochemical. The note with it: cattle. The essentials: as §4

The source made the active and inactive calls. The calls are words filed in the database; no cut-off is given here.

For the compound `CC(=O)N(O)CCCCCNC(=O)CCC(=O)N(O)CCCCCNC(=O)CCC(=O)N(O)CCCCCN`, the result in the series on T47D [1] and in the series with T47D [2] was inactive.
`O=C(O[C@@H]1Cc2c(O)cc(O)cc2O[C@@H]1c1ccc(O)c(O)c1)c1cc(O)c(O)c(O)c1`: the outcome (in series [3]; in the series on T47D [6]; in series [8]; in [9]; in the series on T47D [17]; in [19]) was Active. For the same compound, the result (in series [22]; in [24]; in the series with T47D [25]) was Active. Further, in series [4], the inhibition (usually the drop in the measured response relative to a control, in per cent) came out at 79%. In addition, the result (in the series on T47D [5]; in the series with T47D [7]; with T47D [10]; in the series on T47D [11]; in series [12]; in the series on T47D [13]) was inactive. For the same compound, the outcome (in the series with T47D [14]; with T47D [15]; in series [16]; in series [18]; in [20]; in series [21]) was inactive. In addition, in the series on T47D [2], the outcome was inactive. Further, the fold change (FC) with T47D [23] was 16.8.
For `O=C(O[C@@H]1Cc2c(O)cc(O)cc2O[C@@H]1c1cc(O)c(O)c(O)c1)c1cc(O)c(O)c(O)c1` [EPIGALOCATECHIN GALLATE], the outcome in [4] was inactive. The Stability entry in series [26] and in series [27] was “Unstable” throughout. This compound registered a fold change (FC) in the series on T47D [23] of 3.6.
Turning to `Cc1c(C)c2c(c(C)c1O)CCC(C)(C(=O)O)O2` (configuration not stated), the result in series [16] and in series [22] was inactive.
